According to ChEMBL document CHEMBL3232993, “Design, synthesis, and structure-activity relationship of a novel series of GluN2C-selective potentiators” (J Med Chem, 2014):
The source made the active and inactive calls. No cut-off for these calls is given here.

Key:
Type in all cases: cell-based
[1] = molecular target: Glutamate NMDA receptor; Grin1/Grin2c (Rattus norvegicus) (UniProt P35439+Q00961); assay: Potentiation of rat recombinant GluN1/GluN2C expressed in Xenopus laevis oocytes assessed as increase in glutamate/glycine-induced current response at 30 uM by two-electrode voltage clamp technique relative to control
Procedure, shortened: (§1)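 Two-electrode voltage clamp at −40 mV on Xenopus oocytes coexpressing GluN1 with GluN2A, 2B, 2C or 2D. […] Compounds came from 20 mM DMSO stocks, with 0.05–0.5% final DMSO. Some GluN2A oocytes were injected with K-BAPTA to limit current run-up. Recording solution was pH 7.4, 23 °C.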

[2] = molecular target: Ionotropic glutamate receptor NMDA 1/2D (Rattus norvegicus) (UniProt P35439+Q62645); assay: Potentiation of rat recombinant GluN1/GluN2D expressed in Xenopus laevis oocytes assessed as increase in glutamate/glycine-induced current response at 30 uM by two-electrode voltage clamp technique relative to control; procedure, shortened: as §1
[3] = molecular target: Glutamate NMDA receptor; Grin1/Grin2a (Rattus norvegicus) (UniProt P35439+Q00959); assay: Potentiation of rat recombinant GluN1/GluN2A expressed in Xenopus laevis oocytes assessed as increase in glutamate/glycine-induced current response at 30 uM by two-electrode voltage clamp technique relative to control; procedure, shortened: as §1
[4] = molecular target: Glutamate NMDA receptor; Grin1/Grin2b (Rattus norvegicus) (UniProt P35439+Q00960); assay: Potentiation of rat recombinant GluN1/GluN2B expressed in Xenopus laevis oocytes assessed as increase in glutamate/glycine-induced current response at 30 uM by two-electrode voltage clamp technique relative to control; procedure, shortened: as §1

SMILES | Activity [1] | Activity [2] | Activity [3] | Activity [4] | max activation [1]
COC(=O)c1ccc(C2C(C(=O)c3ccncc3)=C(O)C(=O)N2Cc2c[nH]c3ccccc23)cc1 (stereo not drawn) | 84% | 87% | 106% | 101% | –
COC(=O)c1ccc(C2C(C(=O)c3ccncc3)=C(O)C(=O)N2CCn2cnc3ccccc32)cc1 (stereo not drawn) | 84% | 89% | 104% | 107% | –
CC(=O)C1=C(O)C(=O)N(CCc2c[nH]c3ccccc23)C1c1ccc([N+](=O)[O-])cc1 (stereo not drawn) | 94% | 77% | 106% | 83% | –
CC(=O)C1=C(O)C(=O)N(CCc2c[nH]c3ccccc23)C1c1ccc(C(=O)O)cc1 (stereo not drawn) | 93% | 88% | 100% | 94% | –
COC(=O)c1ccc(C2C(C(=O)c3ccncc3)=C(O)C(=O)N2CCc2c[nH]cn2)cc1 (stereo not drawn) | 89% | 94% | 101% | 95% | –
COC(=O)c1ccc(C2C(C(=O)c3cccc(OC)c3)=C(O)C(=O)N2CCc2c[nH]c3ccccc23)cc1 (stereo not drawn) | 109% | 80% | 92% | 90% | –
COC(=O)c1ccc(C2C(C(C)=O)=C(O)C(=O)N2CCc2ccccc2)cc1 (stereo not drawn) | 95% | 99% | 108% | 117% | –
COC(=O)c1ccc(C2C(C(=O)c3cccnc3)=C(O)C(=O)N2CCc2c[nH]c3cccc(C)c23)cc1 (stereo not drawn) | 85% | 74% | 112% | 70% | –
COC(=O)c1ccc(C2C(C(C)=O)=C(O)C(=O)N2CCc2c[nH]c3ccccc23)cc1Cl (stereo not drawn) | 113% | 83% | 88% | 95% | –
COC(=O)c1ccc(C2C(C(C)=O)=C(O)C(=O)N2CCc2c[nH]c3ccccc23)cc1C (stereo not drawn) | 88% | 86% | 108% | 91% | –
COC(=O)c1ccc(C2C(C(=O)c3cccnc3)=C(O)C(=O)N2CCc2c[nH]c3ccc(OC)cc23)cc1 (stereo not drawn) | 94% | 91% | 112% | 90% | –
CC(=O)C1=C(O)C(=O)N(CCc2c[nH]c3ccccc23)C1c1ccc(C(=O)OC(C)(C)C)cc1 (stereo not drawn) | 85% | 66% | 99% | 81% | –
CC(=O)C1=C(O)C(=O)N(CCc2c[nH]c3ccccc23)C1c1ccc(C(=O)OC(C)C)cc1 (stereo not drawn) | 102% | 83% | 96% | 95% | –
COC(=O)c1ccc(C2C(C(C)=O)=C(N)C(=O)N2CCc2c[nH]c3ccccc23)cc1 (stereo not drawn) | 102% | 75% | 93% | 85% | –
COC(=O)c1ccc(C2C(C(=O)c3cccnc3)=C(O)C(=O)N2CCc2coc3ccccc23)cc1 (stereo not drawn) | 113% | 80% | 96% | 83% | –
COC(=O)c1ccc(C2C(C(C)=O)=C(O)C(=O)N2CCc2c[nH]c3ccccc23)cc1F (stereo not drawn) | 114% | 93% | 99% | 83% | –
COC(=O)c1ccc(C2C(C(=O)c3ccccn3)=C(O)C(=O)N2CCc2c[nH]c3ccccc23)cc1 (stereo not drawn) | 97% | 75% | 106% | 78% | –
CNS(=O)(=O)c1ccc(C2C(C(=O)c3cccnc3)=C(O)C(=O)N2CCc2c[nH]c3ccccc23)cc1 (stereo not drawn) | 114% | 73% | 74% | 88% | –
COC(=O)c1ccc(C2C(C(=O)c3cccnc3)=C(O)C(=O)N2CCCc2c[nH]c3ccccc23)cc1 (stereo not drawn) | 84% | 98% | 96% | 93% | –
COC(=O)c1ccc(C2C(C(C)=O)=C(O)C(=O)N2CCc2c(C)[nH]c3ccccc23)cc1 (stereo in doubt; 106a) | – | – | – | – | 259%
COC(=O)c1ccc(C2C(C(C)=O)=C(O)C(=O)N2CCc2c(C)[nH]c3ccccc23)cc1 (stereo in doubt; 106b) | inactive | – | – | – | –
